Efflux pump inh: inhibitors of Candida efflux pumps in yeast, primary screen, S. cerevisiae, Nile Red, multiplex. actives 0.44% (n = 330,000). S. cerevisiae Candida pump triplex. inhibition, % at 10 µM. AID 485275, 2010;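 active = plate passing quality check with inhibition over a set limit, or well fluorescence over plate mean plus 4 SD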;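 also: Nile Red retained in pooled yeast measured as flow cytometry median fluorescence; 0% = buffer negative control and 100% = Enniatin B positive control; higher means more Nile Red kept so more efflux inhibition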
SR-BI DiI inh: inhibitors of SR-BI mediated HDL lipid uptake, primary screen, ldlA[mSR-BI] cells, fluorescence, single point; Scavenger receptor class B member 1 (Mus musculus), Q61009; ldlA[mSR-BI] CHO cells, DiI-HDL uptake fluorescence, 3 h; inhibition, % at 12.5 µM; actives 0.96% (n = 320,000); AID 488896, 2010;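 active = mean replicate inhibition of at least 70% and a set share of replicates each scoring 70 or more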;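 also: 0% = median of neutral control wells and 100% = median of positive control wells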
Target sequence (Q61009 whole entry, looked up): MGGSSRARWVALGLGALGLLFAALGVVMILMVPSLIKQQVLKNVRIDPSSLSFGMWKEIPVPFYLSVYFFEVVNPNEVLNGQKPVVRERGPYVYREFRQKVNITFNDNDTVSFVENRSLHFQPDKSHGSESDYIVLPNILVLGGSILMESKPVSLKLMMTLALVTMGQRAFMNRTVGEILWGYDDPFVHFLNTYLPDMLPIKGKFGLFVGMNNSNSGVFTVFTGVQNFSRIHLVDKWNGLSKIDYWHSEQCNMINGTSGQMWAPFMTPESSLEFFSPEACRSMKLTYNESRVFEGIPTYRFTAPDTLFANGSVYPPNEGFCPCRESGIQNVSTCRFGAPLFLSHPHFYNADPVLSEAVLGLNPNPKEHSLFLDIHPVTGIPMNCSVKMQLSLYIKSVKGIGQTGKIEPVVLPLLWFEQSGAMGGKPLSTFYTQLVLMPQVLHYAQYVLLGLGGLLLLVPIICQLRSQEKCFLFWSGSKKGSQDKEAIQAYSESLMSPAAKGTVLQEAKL
FN deposit inh: inhibitors of fibronectin matrix deposition, primary screen, AH1F cells, Alexa488-fibronectin fluorescence, plate reader; AH1F fibroblasts, overnight; inhibition, % at 12.6 µM; actives 0.086% (n = 350,000); AID 743247, 2014;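 active = mean inhibition across replicates of 30% or more, regardless of how many single replicates reach that level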;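 also: positive control wells lacked labelled fibronectin entirely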
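Measured by – fluorescence 485/525 nm · System – AH1F fibroblast monolayer, labelled fibronectin deposition · Amount – 10000 cells per well · Buffer or medium – serum-reduced DMEM (2% serum) · Doses – single dose, pinned · Also added – fluorescent fibronectin at 24 nM final · Schedule – 1 h cell attachment, overnight exposure to compound and label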
SR-BI DiI-HDL act: activators of SR-BI mediated DiI-HDL uptake, primary screen, ldlA[mSR-BI] CHO cells, DiI fluorescence; 3 h; 100 = double the neutral-control signal; activation, % at 12.5 µM; actives 0.096% (n = 320,000); AID 504775, 2011;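 active = mean replicate activation of at least 60% and every replicate at or above 60%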;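 also: 0% = median plate neutral-control signal and 100% = twice that signal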
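System: CHO ldlA[mSR-BI] cells / Medium: HEPES-buffered (25 mM, pH 7.4) F12 plus 0.5% BSA / Probe or stimulus: labelled HDL, 10 µg/mL / Doses: single compound concentration, delivered by pin transfer / Schedule: 3 h, 37 °C / Measured by: DiI fluorescence, bottom read / Measure: cell-associated DiI fluorescence as measure of HDL uptake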
CaV13 FRET inh: Primary screen for inhibitors of IQ motif and Ca2+-dependent inactivation inhibitor domain binding in CACNA1D, Förster resonance energy transfer in living cells, …; HEK cells, CFP/YFP FRET ICDI-IQ, plate reader, 10 min; percent FRET-ratio fall versus neutral wells; actives 0.098% (n = 340,000); AID 743397; inhibition, % at 12.3 µM;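 active = mean replicate inhibition of at least 30% and at least 1% of replicates passing that level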;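 also: 0% = median of the neutral control wells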
Cmpd fluor yeast: compound fluorescence in yeast efflux pump counter-screen. actives 4% (n = 1,700). shares compounds with Efflux pump inh. S. cerevisiae AD/pABC3, flow cytometry. fluorescence ratio to DMSO, % at 10 µM. AID 588517;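 active = fluorescence ratio to DMSO above its plate's cutoff, the plate mean ratio plus 5 SD, cut at about 210% in these data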;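 also: unstained yeast with no Nile Red so the signal is compound autofluorescence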
Mdr1 pump inh: inhibitors of Candida albicans Mdr1 efflux, confirmation, flow cytometry, singleplex, Cherry Pick1 set; shares compounds with Efflux pump inh; S. cerevisiae AD/CaMDR1, Nile Red efflux; inhibition, % at 10 µM; actives 1% (n = 1,700); in the data active = inhibition above about 26%;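 also: 0% = DMSO vehicle and 100% = reference inhibitor; higher means more Nile Red retained so more efflux inhibition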
CaCdr2 efflux inh: inhibitors of Candida albicans Cdr2 efflux pump, confirmation, S. cerevisiae AD/CaCDR2, flow cytometry, cherry pick 1, singleplex | shares compounds with Efflux pump inh | Nile Red retention | Nile Red retention ratio vs DMSO, % at 10 µM | actives 4% (n = 1,700); in the data active = Nile Red retention ratio vs DMSO above about 190%;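 also: higher ratio means more blocking of Cdr2 efflux of the dye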
CaCdr1 efflux inh: inhibitors of Candida albicans Cdr1 efflux pump, confirmation, S. cerevisiae AD/CaCDR1, flow cytometry, cherry pick 1, singleplex. shares compounds with Efflux pump inh. Nile Red efflux. inhibition, % at 10 µM. actives 1% (n = 1,700). AID 588522, 2011;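 active = inhibition above the screen-wide mean plus twice its standard deviation, cut at about 32% in these data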
An asterisk follows results filed as active; i = inactive; . = no result shown. An excerpt weighted towards active compounds, which were near 1.2% of everything screened.

SMILES | Efflux pump inh | SR-BI DiI inh | FN deposit inh | SR-BI DiI-HDL act | CaV13 FRET inh | Cmpd fluor yeast | Mdr1 pump inh | CaCdr2 efflux inh | CaCdr1 efflux inh
COc1ccc(C(=O)NCc2ccc(Cl)c(Cl)c2)cc1OC | 11* | 10 | 11 | -10 | -6 | 87 | 0 | 89 | 0
CCn1cc(/C=N\NC(=O)C2(C)CC2(Cl)Cl)c(C)n1 (configuration not stated) | 0 | -3 | . | 3 | -10 | . | . | . | .
Nc1nonc1-n1nnc(C(=O)N/N=C/c2ccc(O)cc2)c1COc1ccc(F)cc1 | 0 | 14 | -6 | -14 | -5 | 95 | 0 | 97 | 0
N#Cc1ccc(OCC(=O)N2CCN(c3ccc(C(F)(F)F)cn3)CC2)cc1 | 0.8* | 7 | 4 | -7 | -7 | 109 | 0 | 108 | 0
Cc1ccc2sc(N(CCCN(C)C)C(=O)c3ccc(Br)s3)nc2c1C | 0.9* | 10 | 11 | -10 | -6 | 104 | 0 | 280* | 0
Cc1[nH]c2ccccc2c1C(=O)C(C)OC(=O)c1ccc([N+](=O)[O-])o1 (configuration not stated) | 0.4* | 26 | -8 | -26 | -2 | 88 | 0 | 104 | 0
Cc1nc(N)nc(N)c1-c1ccc(Cl)c(Cl)c1 | . | -11 | . | 11 | -6 | . | . | . | .
C[C@H](O)C#Cc1ccc2c(c1)O[C@H](CN(C)C(=O)Nc1ccccc1)[C@@H](C)CN([C@H](C)CO)S2(=O)=O | . | . | -1 | . | . | . | . | . | .
O=C(NNC(=O)C1COc2ccccc2O1)c1ccccc1 (configuration not stated) | 0 | -16 | . | 16 | -9 | . | . | . | .
CCOC(=O)c1ccc(S(=O)(=O)N2CCC(C(=O)OCC)CC2)cc1 | 0 | -11 | . | 11 | -10 | . | . | . | .
COCCOC(=O)c1c(C)oc2ccc(NS(=O)(=O)c3ccc(F)cc3)cc12 | 0.4* | -8 | 1 | 8 | -6 | 94 | 0 | 89 | 0
CC(=O)Nc1ccc(-c2csc(N/N=C(/C)c3ccccc3)n2)cc1 | 0 | 67 | -4 | -67 | -5 | . | . | . | .
COc1ccc(C2CC3(CC(C)(C)NC(=O)N3)Oc3cc(O)ccc32)cc1 (configuration not stated) | 0 | -14 | . | 14 | -7 | . | . | . | .
Cc1ccc(-c2c3c([nH]c(=S)c2C#N)CCCC3)o1 | 0.6* | -21 | . | 21 | -9 | 108 | 0 | 137 | 0
O=C(O)C1CC=CCC1C(=O)Nc1ccc(N2CCN(Cc3ccccc3)CC2)cc1 (configuration not stated) | 11* | -3 | 3 | 3 | -6 | 92 | 0 | 95 | 0
CCOc1ccc(NC(=O)CN(C)C(=O)c2ccc(OCc3ccccc3)c(OC)c2)cc1OCC | 0 | 60 | -7 | -60 | -1 | . | . | . | .
C[C@@H]1CCCCO[C@H](CN(C)S(=O)(=O)c2ccccc2)[C@H](C)CN([C@@H](C)CO)C(=O)c2cc(NS(=O)(=O)c3cn(C)cn3)ccc2O1 | . | . | -5 | . | . | . | . | . | .
CCCN1C(=O)/C(=C/C=C2\N(CC)c3ccccc3C2(C)C)SC1=S | 0 | 48 | . | -48 | -6 | . | . | . | .
CC1=C(C(=O)Nc2ccccc2)C(c2cccc([N+](=O)[O-])c2)Nc2nc3ccccc3n21 (configuration not stated) | 1.4* | 18 | . | -18 | -7 | 109 | 0 | 109 | 0
CCCc1nnc(-c2cc(OC)c(OC)c(OC)c2)o1 | 1.9* | 8 | 3 | -8 | -15 | 105 | 0 | 106 | 0
CCCCN1C(=O)C(=O)N(c2ccccc2)C1=S | 6.5* | 3 | -6 | -3 | -5 | 107 | 0 | 92 | 0
Cc1nc(N)c(C#N)c(-c2ccccc2)c1C | 0 | 3 | . | -3 | 0 | . | . | . | .
CO[C@H]1CN(C)C(=O)c2ccc(NC(=O)Nc3ccc(Cl)cc3)cc2OC[C@H](C)NC[C@H]1C | . | . | -6 | . | . | . | . | . | .
CO[C@@H]1CN(C)C(=O)c2cc(NC(=O)Nc3ccccc3Cl)ccc2OC[C@@H](C)N(Cc2ccccc2C(=O)O)C[C@H]1C | . | . | 0 | . | . | . | . | . | .
COc1ccccc1CNC(=O)C[C@H]1C=C[C@H](NC(C)=O)[C@H](CO)O1 | . | . | -7 | . | . | . | . | . | .
SMILES | Efflux pump inh | SR-BI DiI inh | FN deposit inh | SR-BI DiI-HDL act | CaV13 FRET inh | Cmpd fluor yeast | Mdr1 pump inh | CaCdr2 efflux inh | CaCdr1 efflux inh
O=C(O)CC/C(=N\NC(=O)c1ccccc1Br)c1ccccc1 | 18* | -21 | -1 | 21 | -3 | 103 | 0 | 98 | 0
COCCNC(=O)c1sc2ncn(CC(=O)N3CCCCC3)c(=O)c2c1C | 1.8* | -45 | . | 45 | 0 | 106 | 0 | 106 | 0
COc1cc(/C=C2\SC(=Nc3ccccc3OC)NC2=O)ccc1O | 0.6* | 63 | -5 | -63 | -8 | 110 | 0 | 107 | 0
COc1cccc(NC(=O)CSc2nnc(Cc3cccs3)n2-c2ccc(C)cc2)c1 | 0 | 24 | . | -24 | -9 | 96 | 0 | 114 | 0
CCOC(=O)c1c(-c2ccc(-c3ccccc3)cc2)csc1NC(=O)CNCCN(C)C | 2.6* | -5 | 6 | 5 | -14 | 116 | 0 | 108 | 0
O=C(C(Cl)Cl)N1CCN(Cc2ccccc2)CC1 | 16* | -2 | 2 | 2 | -4 | 98 | 0 | 89 | 0
COc1ccc(-c2[nH]c(-c3ccc4c(c3)OCO4)nc2-c2ccccc2)cc1 | 0.3* | 63 | -2 | -63 | -4 | 105 | 0 | 114 | 0
OC(COCc1cccs1)CN1CCN(c2cccc(C(F)(F)F)c2)CC1 (configuration not stated) | 6.8* | -16 | -2 | 16 | -4 | 106 | 0 | 112 | 0

Screens deposited in PubChem by several laboratories.
